# From ChEMBL document CHEMBL5550111, “Design, synthesis and biological evaluation of aryloxy thiophosphoramidate triesters of anticancer nucleoside analogues” (Bioorg Med Chem, 2024)
# Key:
# [1] = Cytotoxicity against human ACHN-luc2 cells assessed as inhibition of cell viability incubated for 72 hrs by MTS assay; assay type: functional, cell-based; conditions: ACHN-luc2, 72 h
# Procedure, shortened: (§1)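 Cells seeded at 0.5 to 100 × 10^3 per well the day before treatment, then exposed for 72 h to 9 serial concentrations (3.16-fold dilutions, top 198 μM), in duplicate. MTS added for a final 4 h at 37 °C and absorbance read. IC50 is the concentration giving 50% loss of viability. MI% is the maximum inhibition over the tested range.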
# [2] = Cytotoxicity against human T24/83 cells assessed as maximum inhibition of cell viability upto 198 uM incubated for 72 hrs by MTS assay relative to control; assay type: functional; conditions: up to 198 µM
# Procedure, shortened: (§2)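 Cells seeded at 0.5 to 100 × 10^3 per well the day before drug addition, then exposed to compound for 72 h. MTS added afterwards, with a further 4 h at 37 °C, and absorbance read. Tested in duplicate at 9 serial 3.16-fold dilutions, top concentration 198 μM. MI% is the maximum inhibition of viability across the tested range.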
# PANC-1 [3] = experiment: Cytotoxicity against human PANC-1 cells assessed as maximum inhibition of cell viability upto 198 uM incubated for 72 hrs by MTS assay relative to control; assay type: functional; conditions: up to 198 µM; procedure, shortened: as §2
# A498 [4] = experiment: Cytotoxicity against human A498 cells assessed as inhibition of cell viability incubated for 72 hrs by MTS assay; assay type: functional, cell-based; conditions: A498, 72 h; procedure, shortened: as §1
# COLO 205 [5] = experiment: Cytotoxicity against human COLO 205 cells assessed as inhibition of cell viability incubated for 72 hrs by MTS assay; assay type: functional, cell-based; conditions: COLO 205, 72 h; procedure, shortened: as §1
# RT112/84 [6] = experiment: Cytotoxicity against human RT112/84 cells assessed as maximum inhibition of cell viability upto 198 uM incubated for 72 hrs by MTS assay relative to control; assay type: functional; conditions: up to 198 µM; procedure, shortened: as §2
# KG-1 [7] = experiment: Cytotoxicity against human KG-1 cells assessed as inhibition of cell viability incubated for 72 hrs by MTS assay; assay type: functional, cell-based; conditions: KG-1, 72 h; procedure, shortened: as §1
# PANC-1 [8] = experiment: Cytotoxicity against human PANC-1 cells assessed as inhibition of cell viability incubated for 72 hrs by MTS assay; assay type: functional, cell-based; conditions: PANC-1, 72 h; procedure, shortened: as §1
# RPMI-8226 [9] = experiment: Cytotoxicity against human RPMI-8226 cells assessed as maximum inhibition of cell viability upto 198 uM incubated for 72 hrs by MTS assay relative to control; assay type: functional; conditions: up to 198 µM; procedure, shortened: as §2
# HT-29 [10] = experiment: Cytotoxicity against human HT-29 cells assessed as inhibition of cell viability incubated for 72 hrs by MTS assay; assay type: functional, cell-based; conditions: HT-29, 72 h; procedure, shortened: as §1
# PC-3 [11] = experiment: Cytotoxicity against human PC-3 cells assessed as inhibition of cell viability incubated for 72 hrs by MTS assay; assay type: functional, cell-based; conditions: PC-3, 72 h; procedure, shortened: as §1
# HL-60 [12] = experiment: Cytotoxicity against human HL-60 cells assessed as maximum inhibition of cell viability upto 198 uM incubated for 72 hrs by MTS assay relative to control; assay type: functional; conditions: up to 198 µM; procedure, shortened: as §2
# 5637 [13] = experiment: Cytotoxicity against human 5637 cells assessed as inhibition of cell viability incubated for 72 hrs by MTS assay; assay type: functional, cell-based; conditions: Homo sapiens, 5637, 72 h; procedure, shortened: as §1
# MIA PaCa-2 [14] = experiment: Cytotoxicity against human MIA PaCa-2 cells assessed as inhibition of cell viability incubated for 72 hrs by MTS assay; assay type: functional, cell-based; conditions: MIA PaCa-2, 72 h; procedure, shortened: as §1
# [15] = Cytotoxicity against human T24/83 cells assessed as inhibition of cell viability incubated for 72 hrs by MTS assay; assay type: functional, cell-based; conditions: T24/83, 72 h; procedure, shortened: as §1
# HL-60 [16] = experiment: Cytotoxicity against human HL-60 cells assessed as inhibition of cell viability incubated for 72 hrs by MTS assay; assay type: functional, cell-based; conditions: HL-60, 72 h; procedure, shortened: as §1
# COLO 205 [17] = experiment: Cytotoxicity against human COLO 205 cells assessed as maximum inhibition of cell viability upto 198 uM incubated for 72 hrs by MTS assay relative to control; assay type: functional; conditions: up to 198 µM; procedure, shortened: as §2
# MCF7 = experiment: Cytotoxicity against human MCF7 cells assessed as maximum inhibition of cell viability upto 198 uM incubated for 72 hrs by MTS assay relative to control; assay type: functional; conditions: up to 198 µM; procedure, shortened: as §2
# A2780 [18] = experiment: Cytotoxicity against human A2780 cells assessed as inhibition of cell viability incubated for 72 hrs by MTS assay; assay type: functional, cell-based; conditions: A2780, 72 h; procedure, shortened: as §1
# BXPC-3 [19] = experiment: Cytotoxicity against human BXPC-3 cells assessed as inhibition of cell viability incubated for 72 hrs by MTS assay; assay type: functional, cell-based; conditions: BXPC-3, 72 h; procedure, shortened: as §1
# HT-29 [20] = experiment: Cytotoxicity against human HT-29 cells assessed as maximum inhibition of cell viability upto 198 uM incubated for 72 hrs by MTS assay relative to control; assay type: functional; conditions: up to 198 µM; procedure, shortened: as §2
# NCI-H1975 = experiment: Cytotoxicity against human NCI-H1975 cells assessed as maximum inhibition of cell viability upto 198 uM incubated for 72 hrs by MTS assay relative to control; assay type: functional; conditions: up to 198 µM; procedure, shortened: as §2
# K562 [21] = experiment: Cytotoxicity against human K562 cells assessed as inhibition of cell viability incubated for 72 hrs by MTS assay; assay type: functional, cell-based; conditions: K562, 72 h; procedure, shortened: as §1
# RL [22] = experiment: Cytotoxicity against human RL cells assessed as maximum inhibition of cell viability upto 198 uM incubated for 72 hrs by MTS assay relative to control; assay type: functional; conditions: up to 198 µM; procedure, shortened: as §2
# A2780 [23] = experiment: Cytotoxicity against human A2780 cells assessed as maximum inhibition of cell viability upto 198 uM incubated for 72 hrs by MTS assay relative to control; assay type: functional; conditions: up to 198 µM; procedure, shortened: as §2
# RT112/84 [24] = experiment: Cytotoxicity against human RT112/84 cells assessed as inhibition of cell viability incubated for 72 hrs by MTS assay; assay type: functional, cell-based; conditions: RT112/84, 72 h; procedure, shortened: as §1
# RPMI-8226 [25] = experiment: Cytotoxicity against human RPMI-8226 cells assessed as inhibition of cell viability incubated for 72 hrs by MTS assay; assay type: functional, cell-based; conditions: RPMI-8226, 72 h; procedure, shortened: as §1
# SK-MES-1 [26] = experiment: Cytotoxicity against human SK-MES-1 cells assessed as inhibition of cell viability incubated for 72 hrs by MTS assay; assay type: functional, cell-based; conditions: SK-MES-1, 72 h; procedure, shortened: as §1
# CAKI-2 [27] = experiment: Cytotoxicity against human CAKI-2 cells assessed as inhibition of cell viability incubated for 72 hrs by MTS assay; assay type: functional, cell-based; conditions: CAKI-2, 72 h; procedure, shortened: as §1
# MOLT-4 [28] = experiment: Cytotoxicity against human MOLT-4 cells assessed as maximum inhibition of cell viability upto 198 uM incubated for 72 hrs by MTS assay relative to control; assay type: functional; conditions: up to 198 µM; procedure, shortened: as §2
# PC-3 [29] = experiment: Cytotoxicity against human PC-3 cells assessed as maximum inhibition of cell viability upto 198 uM incubated for 72 hrs by MTS assay relative to control; assay type: functional; conditions: up to 198 µM; procedure, shortened: as §2
# RL [30] = experiment: Cytotoxicity against human RL cells assessed as inhibition of cell viability incubated for 72 hrs by MTS assay; assay type: functional, cell-based; procedure, shortened: as §1
# MDA-MB-231 = experiment: Cytotoxicity against human MDA-MB-231 cells assessed as maximum inhibition of cell viability upto 198 uM incubated for 72 hrs by MTS assay relative to control; assay type: functional; conditions: up to 198 µM; procedure, shortened: as §2
# HepG2 [31] = experiment: Cytotoxicity against human HepG2 cells assessed as maximum inhibition of cell viability upto 198 uM incubated for 72 hrs by MTS assay relative to control; assay type: functional; conditions: up to 198 µM; procedure, shortened: as §2
# MIA PaCa-2 [32] = experiment: Cytotoxicity against human MIA PaCa-2 cells assessed as maximum inhibition of cell viability upto 198 uM incubated for 72 hrs by MTS assay relative to control; assay type: functional; conditions: up to 198 µM; procedure, shortened: as §2
# K562 [33] = experiment: Cytotoxicity against human K562 cells assessed as maximum inhibition of cell viability upto 198 uM incubated for 72 hrs by MTS assay relative to control; assay type: functional; conditions: up to 198 µM; procedure, shortened: as §2
# MOLT-4 [34] = experiment: Cytotoxicity against human MOLT-4 cells assessed as inhibition of cell viability incubated for 72 hrs by MTS assay; assay type: functional, cell-based; conditions: MOLT-4, 72 h; procedure, shortened: as §1
# 5637 [35] = experiment: Cytotoxicity against human 5637 cells assessed as maximum inhibition of cell viability upto 198 uM incubated for 72 hrs by MTS assay relative to control; assay type: functional; conditions: up to 198 µM; procedure, shortened: as §2
# OVCAR-3 [36] = experiment: Cytotoxicity against human OVCAR-3 cells assessed as inhibition of cell viability incubated for 72 hrs by MTS assay; assay type: functional, cell-based; conditions: OVCAR-3, 72 h; procedure, shortened: as §1
# [37] = Cytotoxicity against human ACHN-luc2 cells assessed as maximum inhibition of cell viability upto 198 uM incubated for 72 hrs by MTS assay relative to control; assay type: functional; conditions: up to 198 µM; procedure, shortened: as §2
# BXPC-3 [38] = experiment: Cytotoxicity against human BXPC-3 cells assessed as maximum inhibition of cell viability upto 198 uM incubated for 72 hrs by MTS assay relative to control; assay type: functional; conditions: up to 198 µM; procedure, shortened: as §2
# CAKI-2 [39] = experiment: Cytotoxicity against human CAKI-2 cells assessed as maximum inhibition of cell viability upto 198 uM incubated for 72 hrs by MTS assay relative to control; assay type: functional; conditions: up to 198 µM; procedure, shortened: as §2
# SK-MES-1 [40] = experiment: Cytotoxicity against human SK-MES-1 cells assessed as maximum inhibition of cell viability upto 198 uM incubated for 72 hrs by MTS assay relative to control; assay type: functional; conditions: up to 198 µM; procedure, shortened: as §2
# OVCAR-3 [41] = experiment: Cytotoxicity against human OVCAR-3 cells assessed as maximum inhibition of cell viability upto 198 uM incubated for 72 hrs by MTS assay relative to control; assay type: functional; conditions: up to 198 µM; procedure, shortened: as §2
# KG-1 [42] = experiment: Cytotoxicity against human KG-1 cells assessed as maximum inhibition of cell viability upto 198 uM incubated for 72 hrs by MTS assay relative to control; assay type: functional; conditions: up to 198 µM; procedure, shortened: as §2
# HepG2 [43] = experiment: Cytotoxicity against human HepG2 cells assessed as inhibition of cell viability incubated for 72 hrs by MTS assay; assay type: functional, cell-based; conditions: HepG2, 72 h; procedure, shortened: as §1
# A498 [44] = experiment: Cytotoxicity against human A498 cells assessed as maximum inhibition of cell viability upto 198 uM incubated for 72 hrs by MTS assay relative to control; assay type: functional; conditions: up to 198 µM; procedure, shortened: as §2
compound,measurement,setting,value
CC(=O)O[C@H]1C(=O)[C@@]2(C)[C@H]([C@H](OC(=O)c3ccccc3)[C@]3(O)C[C@H](OC(=O)[C@H](O)[C@@H](NC(=O)c4ccccc4)c4ccccc4)C(C)=C1C3(C)C)[C@]1(OC(C)=O)CO[C@@H]1C[C@@H]2O [PACLITAXEL],IC50,[1],20 nM
same,Imax,[2],97%
same,Imax,PANC-1 [3],56%
same,IC50,A498 [4],20 nM
same,IC50,COLO 205 [5],10 nM
same,Imax,RT112/84 [6],77%
same,IC50,KG-1 [7],68 nM
same,IC50,PANC-1 [8],3 nM
same,Imax,RPMI-8226 [9],95%
same,IC50,HT-29 [10],30 nM
same,IC50,PC-3 [11],10 nM
same,Imax,HL-60 [12],97%
same,IC50,5637 [13],2 nM
same,IC50,MIA PaCa-2 [14],3 nM
same,IC50,[15],4 nM
same,IC50,HL-60 [16],12 nM
same,Imax,COLO 205 [17],90%
same,Imax,MCF7,75%
same,IC50,A2780 [18],8 nM
same,IC50,BXPC-3 [19],5 nM
same,Imax,HT-29 [20],79%
same,Imax,NCI-H1975,75%
same,IC50,K562 [21],13 nM
same,Imax,RL [22],63%
same,Imax,A2780 [23],72%
same,IC50,RT112/84 [24],10 nM
same,IC50,RPMI-8226 [25],2 nM
same,IC50,SK-MES-1 [26],10 nM
same,IC50,CAKI-2 [27],10 nM
same,Imax,MOLT-4 [28],99%
same,Imax,PC-3 [29],62%
same,IC50,RL [30],7 nM
same,Imax,MDA-MB-231,70%
same,Imax,HepG2 [31],54%
same,Imax,MIA PaCa-2 [32],83%
same,Imax,K562 [33],87%
same,IC50,MOLT-4 [34],4 nM
same,Imax,5637 [35],95%
same,IC50,OVCAR-3 [36],4 nM
same,Imax,[37],47%
same,Imax,BXPC-3 [38],85%
same,Imax,CAKI-2 [39],78%
same,Imax,SK-MES-1 [40],77%
same,Imax,OVCAR-3 [41],59%
same,Imax,KG-1 [42],79%
same,IC50,HepG2 [43],60 nM
same,Imax,A498 [44],74%
